Source: ChEMBL document CHEMBL1772952 (J Med Chem, 2011)
Active and inactive are the calls of the source. The calls are words filed in the database; no cut-off is given here.

Key:
Rattus norvegicus [1] = organism: Rattus norvegicus; assay: Selectivity ratio of Ki for SERT in rat cerebral cortex to Ki for NET in rat cerebral cortex; format: tissue-based
Outline: (§1)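 Ratio of Ki values from [3H]substrate uptake inhibition: [3H]dopamine for DAT in rat striatum, and [3H]serotonin for SERT or [3H]norepinephrine for NET in rat cerebral cortex. Each Ki came from an IC50 fitted over at least five triplicate concentrations, converted by Cheng-Prusoff.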

Rattus norvegicus [2] = organism: Rattus norvegicus; assay: Selectivity ratio of Ki for DAT in rat striatum to Ki for NET in rat cerebral cortex; format: tissue-based; outline: as §1
[3] = biological target: Sodium-dependent serotonin transporter (Rattus norvegicus, UniProt P31652); assay: Inhibition of SERT in rat cerebral cortex assessed as [3H]serotonin accumulation; format: tissue-based
Sodium-dependent serotonin transporter, sequence (P31652 whole entry): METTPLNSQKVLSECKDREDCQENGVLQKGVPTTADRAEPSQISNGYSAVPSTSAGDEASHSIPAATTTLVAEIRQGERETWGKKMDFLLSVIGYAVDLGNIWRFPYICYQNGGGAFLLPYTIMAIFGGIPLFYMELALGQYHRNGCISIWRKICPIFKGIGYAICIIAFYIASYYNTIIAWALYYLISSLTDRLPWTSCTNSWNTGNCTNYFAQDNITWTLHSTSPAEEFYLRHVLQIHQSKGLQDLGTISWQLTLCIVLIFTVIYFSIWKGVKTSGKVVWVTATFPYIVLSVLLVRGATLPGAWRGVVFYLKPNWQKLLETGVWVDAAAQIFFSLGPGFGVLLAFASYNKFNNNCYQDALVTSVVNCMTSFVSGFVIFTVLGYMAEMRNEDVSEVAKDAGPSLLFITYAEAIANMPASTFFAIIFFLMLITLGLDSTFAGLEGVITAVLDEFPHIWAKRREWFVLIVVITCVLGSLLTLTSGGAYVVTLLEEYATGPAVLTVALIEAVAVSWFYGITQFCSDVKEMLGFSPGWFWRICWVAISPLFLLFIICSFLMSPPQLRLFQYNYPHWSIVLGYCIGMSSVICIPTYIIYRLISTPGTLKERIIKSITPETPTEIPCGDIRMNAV
Outline: (§2)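 Uptake of [3H]dopamine (DAT, rat striatum) or [3H]serotonin (SERT, rat cerebral cortex) was measured with at least five triplicate concentrations spaced around the IC50. IC50 came from nonlinear curve fitting and was converted to Ki by Cheng-Prusoff. Values are mean ± SEM of 3–8 independent experiments.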

[4] = biological target: Sodium-dependent dopamine transporter (Rattus norvegicus, UniProt P23977); assay: Inhibition of DAT in rat striatum assessed as [3H]dopamine accumulation; format: tissue-based; outline: as §2
Sodium-dependent dopamine transporter, sequence (P23977 whole entry): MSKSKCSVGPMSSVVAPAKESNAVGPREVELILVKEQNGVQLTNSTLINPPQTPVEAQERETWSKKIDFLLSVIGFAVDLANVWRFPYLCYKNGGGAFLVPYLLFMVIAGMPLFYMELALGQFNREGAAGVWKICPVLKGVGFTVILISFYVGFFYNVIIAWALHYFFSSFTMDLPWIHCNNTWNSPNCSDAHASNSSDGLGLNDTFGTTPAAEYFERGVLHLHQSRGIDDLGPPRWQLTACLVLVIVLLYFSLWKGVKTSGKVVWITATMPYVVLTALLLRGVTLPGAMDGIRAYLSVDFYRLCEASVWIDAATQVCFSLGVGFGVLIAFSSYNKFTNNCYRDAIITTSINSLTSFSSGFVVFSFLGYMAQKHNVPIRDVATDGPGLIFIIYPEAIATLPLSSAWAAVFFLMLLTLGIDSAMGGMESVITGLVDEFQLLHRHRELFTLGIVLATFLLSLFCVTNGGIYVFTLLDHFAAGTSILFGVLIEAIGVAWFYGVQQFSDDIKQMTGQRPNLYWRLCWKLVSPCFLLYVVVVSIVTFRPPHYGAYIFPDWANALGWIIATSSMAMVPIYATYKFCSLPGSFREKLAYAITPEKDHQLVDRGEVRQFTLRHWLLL

[5] = Inhibition of NET in rat cerebral cortex assessed as [3H]norepinephrine accumulation; format: tissue-based
Outline: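 Rat cerebral cortex tissue; uptake of [3H]norepinephrine via NET measured. At least five concentrations per compound, each in triplicate, spaced evenly around the IC50. IC50 obtained by nonlinear curve fitting, then converted to Ki by Cheng-Prusoff. Values are mean ± SEM of three to eight independent experiments.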

Rattus norvegicus [6] = organism: Rattus norvegicus; assay: Selectivity ratio of Ki for DAT in rat striatum to Ki for SERT in rat cerebral cortex; format: tissue-based; outline: as §1
Rattus norvegicus [7] = assay: Antidepressant activity in […] Sprague-Dawley rat assessed as reduction of immobility time at 15 mg/kg, ip administered 30 mins before test by forced swimming test; format: functional, organism-based; design: dose 15 mg/kg
Outline: (§3)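 Male Sprague-Dawley rats (200–225 g), drug-naive and used once. Forced swim test: 15 min pretest swim in a water-filled glass cylinder (depth 22 cm, 24–25 °C). Drug or vehicle (10% β-hydroxypropyl cyclodextrin) was given i.p. 15 min after the pretest and again before the 5 min test swim 24 h later. Immobility was scored from video by a blinded rater.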

Rattus norvegicus [8] = assay: Antidepressant activity in […] Sprague-Dawley rat assessed as reduction of immobility time at 10 mg/kg, ip administered 1 hr before test by forced swimming test; format: functional, organism-based; design: dose 10 mg/kg; outline: as §3

O[C@H](CN[C@H]1CC[C@@H](C(c2ccccc2)c2ccccc2)OC1)c1ccc(F)cc1
Ratio Ki (Rattus norvegicus [1]): 3.72
Ratio Ki (Rattus norvegicus [2]): 0.48
Ki [3]: 825 nM
Ki [4]: 106 nM
Ki [5]: 222 nM
Ratio Ki (Rattus norvegicus [6]): 0.13

COc1cccc([C@@H](O)CN[C@H]2CC[C@@H](C(c3ccccc3)c3ccccc3)OC2)c1
Ratio Ki (Rattus norvegicus [1]): 2.55
Ratio Ki (Rattus norvegicus [2]): 0.29
Ki [3]: 1090 nM
Ki [4]: 125 nM
Ki [5]: 429 nM
Ratio Ki (Rattus norvegicus [6]): 0.11

O[C@@H](CN[C@H]1CC[C@@H](C(c2ccccc2)c2ccccc2)OC1)c1ccc(F)cc1
Ratio Ki (Rattus norvegicus [1]): 2.09
Ratio Ki (Rattus norvegicus [2]): 0.13
Ki [3]: 1140 nM
Ki [4]: 71.8 nM
Ki [5]: 546 nM
Ratio Ki (Rattus norvegicus [6]): 0.06

c1ccc(C(c2ccccc2)[C@@H]2CC[C@H](NCc3cccs3)CO2)cc1
Ratio Ki (Rattus norvegicus [1]): 3.94
Ratio Ki (Rattus norvegicus [2]): 0.88
Ki [3]: 186 nM
Ki [4]: 41.4 nM
Ki [5]: 47.2 nM
Ratio Ki (Rattus norvegicus [6]): 0.22

CN(C)CCCN1c2ccccc2CCc2ccccc21
Activity (Rattus norvegicus [7]): Active

c1ccc(C(c2ccccc2)[C@@H]2CC[C@H](NCc3ccco3)CO2)cc1
Ratio Ki (Rattus norvegicus [1]): 1.92
Ratio Ki (Rattus norvegicus [2]): 1.84
Ki [3]: 115 nM
Ki [4]: 110 nM
Ki [5]: 59.8 nM
Ratio Ki (Rattus norvegicus [6]): 0.96

COc1ccc(CN[C@H]2CC[C@@H](C(c3ccccc3)c3ccccc3)OC2)cc1
Ki [4]: 15.9 nM
Ki [5]: 29.3 nM

Oc1cccc(CN[C@H]2CC[C@@H](C(c3ccccc3)c3ccccc3)OC2)c1
Ratio Ki (Rattus norvegicus [1]): 1.04
Ratio Ki (Rattus norvegicus [2]): 0.81
Activity (Rattus norvegicus [8]): Active
Ki [3]: 40.1 nM
Ki [4]: 31.3 nM
Ki [5]: 38.5 nM
Ratio Ki (Rattus norvegicus [6]): 0.78

Oc1ccccc1CN[C@H]1CC[C@@H](C(c2ccccc2)c2ccccc2)OC1
Ratio Ki (Rattus norvegicus [1]): 2.75
Ratio Ki (Rattus norvegicus [2]): 1.25
Ki [3]: 440 nM
Ki [4]: 200 nM
Ki [5]: 160 nM
Ratio Ki (Rattus norvegicus [6]): 0.45

c1ccc(C(c2ccccc2)[C@@H]2CC[C@H](NCc3ccc[nH]3)CO2)cc1
Ratio Ki (Rattus norvegicus [1]): 3.56
Ratio Ki (Rattus norvegicus [2]): 1.09
Ki [3]: 141 nM
Ki [4]: 43.2 nM
Ki [5]: 39.6 nM
Ratio Ki (Rattus norvegicus [6]): 0.31

O[C@@H]1C[C@@H](C(c2ccccc2)c2ccccc2)OC[C@H]1NCc1ccc2[nH]ccc2c1 (single isomer, unassigned)
Ki [4]: 85.2 nM

c1ccc(C(c2ccccc2)[C@@H]2CC[C@H](NCc3ccncc3)CO2)cc1
Ratio Ki (Rattus norvegicus [1]): 1.92
Ratio Ki (Rattus norvegicus [2]): 0.06
Ki [3]: 889 nM
Ki [4]: 28.3 nM
Ki [5]: 462 nM
Ratio Ki (Rattus norvegicus [6]): 0.03

c1ccc(C(c2ccccc2)[C@@H]2CC[C@H](NCc3ccccn3)CO2)cc1
Ratio Ki (Rattus norvegicus [1]): 0.96
Ratio Ki (Rattus norvegicus [2]): 0.41
Ki [3]: 483 nM
Ki [4]: 209 nM
Ratio Ki (Rattus norvegicus [6]): 0.43

COc1cccc([C@H](O)CN[C@H]2CC[C@@H](C(c3ccccc3)c3ccccc3)OC2)c1
Ratio Ki (Rattus norvegicus [1]): 2.16
Ratio Ki (Rattus norvegicus [2]): 0.46
Ki [3]: 646 nM
Ki [4]: 137 nM
Ki [5]: 299 nM
Ratio Ki (Rattus norvegicus [6]): 0.21

c1ccc(C(c2ccccc2)[C@@H]2CC[C@H](NCc3cccc4ccccc34)CO2)cc1
Ratio Ki (Rattus norvegicus [1]): 0.38
Ratio Ki (Rattus norvegicus [2]): 2.04
Ki [3]: 88.8 nM
Ki [4]: 473 nM
Ki [5]: 232 nM
Ratio Ki (Rattus norvegicus [6]): 5.33

c1ccc(C(c2ccccc2)[C@@H]2CC[C@H](NCc3cccnc3)CO2)cc1
Ratio Ki (Rattus norvegicus [1]): 0.43
Ratio Ki (Rattus norvegicus [2]): 0.41
Ki [3]: 152 nM
Ki [4]: 145 nM
Ki [5]: 353 nM
Ratio Ki (Rattus norvegicus [6]): 0.95

O[C@H](CN[C@H]1CC[C@@H](C(c2ccccc2)c2ccccc2)OC1)c1ccccc1
Ratio Ki (Rattus norvegicus [1]): 2.67
Ratio Ki (Rattus norvegicus [2]): 0.18
Ki [3]: 796 nM
Ki [4]: 54 nM
Ki [5]: 298 nM
Ratio Ki (Rattus norvegicus [6]): 0.07

O[C@@H](CN[C@H]1CC[C@@H](C(c2ccccc2)c2ccccc2)OC1)c1ccccc1
Ratio Ki (Rattus norvegicus [1]): 5.78
Ratio Ki (Rattus norvegicus [2]): 0.9
Ki [3]: 936 nM
Ki [4]: 145 nM
Ki [5]: 162 nM
Ratio Ki (Rattus norvegicus [6]): 0.15

Oc1ccc(CN[C@H]2CC[C@@H](C(c3ccccc3)c3ccccc3)OC2)cc1
Ki [3]: 29.1 nM
Ki [4]: 42 nM
